Activity calls are given as the source filed them. The rule behind the calls is not given here.
Columns and labels:
[1] = Inhibition of delta17 Arf1 using ARNO4M; settings: read-out: Ki app
Method in brief: (§1)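 [Δ17]Arf1 lacking its N-terminal helix, GDP-loaded, with the BFA-sensitised Sec7 domain of human ARNO (4 mutations). Inhibitor was preincubated 5 min, then GTP or mGTP was added. Apparent rate constants were fitted. Means ± SD of ≥3 independent experiments.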

[2] = (§2) Inhibition of human Arf-GDP-ARNO complex at 100 uM by fluorescence anisotropy
Method in brief: (§3)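 Alexa 488 N-terminally labelled [Δ17]Arf1-GDP was held at 10 nM and titrated by serial dilution of wild-type ARNO Sec7, starting at 400 μM, with or without 100 μM inhibitor.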

HeLa [3] = assay: Dispersion of cis golgi marker betaCoP in human HeLa cells at 100 uM for 2 hrs; format: functional, cell-based
Method in brief: (§4)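 HeLa cells were exposed 2 h to 100 μM compound, with 0.5% DMSO as vehicle control, then fixed. Primary antibody was applied overnight at 4°C in PBS/0.25% BSA/0.01% Tween 20/0.01% saponin: TGN46 1:200, βCOP 1:100, KDEL receptor 1:500. Alexa 488 secondary was applied 20 min at room temperature. Marker localisation was imaged by confocal microscopy.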

HeLa [4] = assay: Dispersion of cis golgi marker KDEL in human HeLa cells at 100 uM for 2 hrs; format: functional, cell-based; method in brief: as §4
[5] = molecular target: ADP-ribosylation factor 1 (Homo sapiens) (UniProt P84077); assay: Reduction in nucleotide exchange on Arf1 using ARNO4M; method in brief: as §1
Sequence of ADP-ribosylation factor 1 (Homo sapiens) (P84077 whole entry, the tested form may be a part, canonical isoform): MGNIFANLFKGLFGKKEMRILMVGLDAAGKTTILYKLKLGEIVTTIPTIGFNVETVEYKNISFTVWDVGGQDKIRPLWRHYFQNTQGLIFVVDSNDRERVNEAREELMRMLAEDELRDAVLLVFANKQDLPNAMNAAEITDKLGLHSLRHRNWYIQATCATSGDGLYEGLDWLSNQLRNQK

[6] = Inhibition of mGDP/GTP exchange on delta17 Arf1 at 150 uM
[7] = Inhibition of mGTP/GTP exchange on delta17 Arf1 at 150 uM
[8] = Inhibition of GTP binding to Arf-ARNO complex
Method in brief: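 Nucleotide-free Arf1/ARNO complex made by removing GDP with alkaline phosphatase (20 units) plus 2 mM EDTA. GTP binding to the complex (0.2 μM) started with 1 μM mGTP, with or without 150 μM inhibitor. Mant fluorescence read at 37°C in Tris pH 8 buffer with MgCl2; mean ± SD of ≥3 experiments.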

Homo sapiens [9] = species: Homo sapiens; assay: as §2; method in brief: as §3
Homo sapiens [10] = species: Homo sapiens; assay: Effect on activation of human RhoA/Gef337 at 150 uM
Method in brief: (§5)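 Specificity panel: each small GTPase (1 μM, GST-fused RhoG or RhoA) with its GEF (50 nM; DH1 domain of TRIO or DH domain of GEF337), with or without 150 μM inhibitor. Exchange started with 2 μM mGTP and followed by time-resolved fluorescence.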

Homo sapiens [11] = species: Homo sapiens; assay: Effect on activation of human RhoG/TriD1 at 150 uM; method in brief: as §5
[12] = Inhibition of delta17 Arf1 activation stimulated by Sec7 domain of BIG1
[13] = Inhibition of delta14 Arf5 activation stimulated by Sec7 domain of BIG1
HeLa [14] = assay: Dispersion of trans golgi marker TGN46 in human HeLa cells at 100 uM for 2 hrs; format: functional, cell-based; method in brief: as §4
MDCK [15] = assay: Inhibition of rate of migration in MDCK cells expressing wild type ARNO; format: functional, cell-based; settings: Canis lupus familiaris
Method in brief: (§6)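 MDCK cells carrying tetracycline-repressible myc-wt-ARNO were grown as monolayers on collagen I and scratch-wounded. Cells were kept in MEM/5% FBS with or without compound. Doxycycline at 20 ng/ml repressed the transgene (endogenous ARNO only); without it, wt-ARNO was expressed. Wound closure was imaged every 5 min for 16 h at 37°C. Rate (μm2/h) was taken from hourly area increments over 8 h. Means ± SD of ≥3 experiments.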

MDCK [16] = assay: Inhibition of rate of migration of MDCK cells expressing endogenous levels of ARNO; format: functional, cell-based; settings: Canis lupus familiaris; method in brief: as §6
[17] = molecular target: ADP-ribosylation factor 1 (Homo sapiens) (UniProt P84077); assay: Inhibition of ARNO-stimulated nucleotide exchange of Arf1
Method in brief: (§7)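 GDP-loaded Arf isoforms truncated of the N-terminal helix (1 μM) with 50 nM Sec7 GEF. Runs were done with or without 150 μM inhibitor, preincubated 5 min, at 37°C in Tris pH 8/NaCl/MgCl2/2-mercaptoethanol buffer. Reaction was started with 2 μM mGTP and nucleotide exchange followed by time-resolved fluorescence.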

[18] = molecular target: ADP-ribosylation factor 5 (Homo sapiens) (UniProt P84085); assay: Inhibition of ARNO-stimulated nucleotide exchange of Arf5; method in brief: as §7
Sequence of ADP-ribosylation factor 5 (Homo sapiens) (P84085 whole entry): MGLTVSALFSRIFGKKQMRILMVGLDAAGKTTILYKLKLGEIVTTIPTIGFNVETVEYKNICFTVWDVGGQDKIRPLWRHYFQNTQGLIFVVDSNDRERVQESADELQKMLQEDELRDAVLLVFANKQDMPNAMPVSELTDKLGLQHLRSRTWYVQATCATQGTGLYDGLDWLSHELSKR

[19] = molecular target: ADP-ribosylation factor 6 (Homo sapiens) (UniProt P62330); assay: Inhibition of ARNO-stimulated nucleotide exchange of Arf6; method in brief: as §7
Sequence of ADP-ribosylation factor 6 (Homo sapiens) (P62330 whole entry): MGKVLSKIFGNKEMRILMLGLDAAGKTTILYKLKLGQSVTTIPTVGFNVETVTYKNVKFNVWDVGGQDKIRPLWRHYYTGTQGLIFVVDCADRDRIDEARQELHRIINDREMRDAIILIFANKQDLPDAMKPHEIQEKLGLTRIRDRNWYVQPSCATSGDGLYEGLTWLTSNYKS

HeLa [20] = assay: Inhibition of endogenous Arf activation in human HeLa cells; format: cell-based
Method in brief: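 Activation of endogenous Arf proteins in HeLa cells was measured by pull-down of GTP-loaded Arf through binding to the GGA3 effector.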

MDCK [21] = assay: Increase in rate of migration of MDCK cells expressing wild type ARNO relative to non-induced wild type ARNO cells; format: functional, Canis lupus familiaris
Method in brief: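 MDCK cells stably carrying N-terminal c-myc wt-ARNO under a tetracycline-repressible transactivator, grown on collagen I (3 μg/ml). Confluent monolayers were scratch-wounded, then kept in MEM/5% FBS with 20 ng/ml doxycycline (repressed) or without it (induced). Time-lapse imaging every 5 min for 16 h at 37°C, 5% CO2. Wound-area rate (μm2/h) was taken over 1-h intervals for 8 h; mean ± SD, ≥3 experiments.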

Question: With `C[C@H]1CCC/C=C/[C@@H]2C[C@H](O)C[C@H]2[C@H](O)/C=C/C(=O)O1` [BREFELDIN A] as the molecule, how does the Ki [1] read?
Answer: The Ki was 15 µM.

Question: And the Kd [2]?
Answer: Its Kd is 8.6 µM.

Question: And the Activity (HeLa [3])?
Answer: Its Activity is “Active”.

Question: What about the Activity (HeLa [4]) of the same molecule?
Answer: Its Activity is “Active”.

Question: What does the source list for `O=[N+]([O-])c1ccc(Nc2c([N+](=O)[O-])ccc3c2=NC2(CCCCC2)N=3)cc1`?
Answer: Kapp [5]: 0.0078 s⁻¹; Kapp [6]: 0.0004 s⁻¹; Kapp [7]: 0.0005 s⁻¹; Kapp [8]: 0.085 s⁻¹; Activity (Homo sapiens [9]): inactive; Activity (Homo sapiens [10]): 0.0028 s⁻¹; Activity (Homo sapiens [11]): 0.003 s⁻¹; Activity [12]: Active; Activity [13]: Active; Activity (HeLa [3]): Active; Activity (HeLa [4]): Active; Activity (HeLa [14]): Active; Activity (MDCK [15]): Active; Activity (MDCK [16]): Active; Activity [17]: Active; Activity [18]: Active; Activity [19]: inactive; Activity (HeLa [20]): Active; Activity (MDCK [21]): 54%
